Consider twelve compounds from ChEMBL document CHEMBL1129271, “Synthesis and biological evaluation of certain alkenyldiarylmethanes as anti-HIV-1 agents which act as non-nucleoside reverse transcriptase inhibitors” (J Med Chem, 1996).

Activity calls are given as the source filed them. The rule behind the calls is not given here.

Series [1] relates to CCRF-CEM. Kind of series: (§1) The compound was evaluated for prevention of the cytopathic effect of HIV-1 for cytopathicity of HIV-1RF in CEM-SS cells; NA= not active. The series is classed as functional, cell-based, Homo sapiens. The procedure, abridged: (§2)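 XTT-based microtiter assay of protection from HIV-1 cytopathic effect in CEM-SS cells, read as percent of uninfected drug-free control. EC50 is the concentration giving 50% protection in infected cultures. IC50 is the concentration giving 50% death of mock-infected cells. Values are averages of at least two determinations. Results were confirmed by supernatant RT and p24 levels.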

The test system of series [2] is CCRF-CEM. Kind of series: 50% cytotoxic concentration for mock-infected CEM cells. The format is functional, cell-based. As to conditions: Homo sapiens. The gist of the method:
as §2

In series [3] the test system is CCRF-CEM. Kind of series: The compound was tested for cytotoxicity in CEM-SS cells for mock-infected CEM cells. The format is functional, cell-based. The note with it: Homo sapiens. The gist of the method:
as §2

In series [4] the test system is CCRF-CEM. Kind of series: The compound was evaluated for prevention of the cytopathic effect of HIV-1 for cytopathicity of HIV-1RF in CEM-SS cells. The note with it: Homo sapiens. The series is classed as functional, cell-based. The procedure, abridged: as §2
A general note: Cytopathic effects are the visible damage that an infection or toxin causes in cultured cells.

Series [5] in a line: (§3) The therapeutic index of the compound is evaluated. The series is classed as functional.
Series [6] can be described thus: as §3. As to conditions: read-out: IC50/EC50.
Series [7] has as its system CCRF-CEM. The description is as §1. The format is functional, cell-based. As to conditions: Homo sapiens. The gist of the method:
as §2

A word on the EC50: it is the concentration at which the effect is half-maximal. As a reminder, the IC50 is the concentration that gives 50% inhibition. A higher IC50 goes with lower potency. For `CCCCCC=C(c1cc(Cl)c(OC)c(C(=O)N(C)C)c1)c1cc(Cl)c(OC)c(C(=O)N(C)C)c1`, the EC50 result in series [1] was “Not Active”. For the same compound, the IC50 in series [2] was found to be 21 µM.

Take `CCCCCC=C(c1cc(Cl)c(O)c(C(=O)NO)c1)c1cc(Cl)c(O)c(C(=O)NO)c1`: the EC50 entry in series [1] is “Not Active”. In series [3], this compound had an IC50 of 37 µM.

As to `CCCCCC=C(c1cc(Br)cc(C(=O)OC)c1OC)c1cc(Br)cc(C(=O)OC)c1OC`, the EC50 entry in series [1] was “Not Active”. For the same compound, in series [3], the IC50 came to 44 µM.

`CCCCCC=C(c1cc(Cl)c(OC)c(C(=O)OC)c1)c1cc(Cl)c(OC)c(C(=O)OC)c1`: in series [4], the EC50 came out at 16 µM. Moreover, in series [5], the IC50/EC50 is greater than 1.8. The compound further returned a half-maximal inhibitory concentration (IC50) in series [2] greater than 29.1 µM.

For the compound `CCCCCC=C(c1cc(Cl)c(OC)c(C(=O)NC)c1)c1cc(Cl)c(OC)c(C(=O)NC)c1`, the EC50 entry in series [1] is recorded as “Not Active”. The same compound gave an IC50 in series [2] of 21 µM.

Take `COC(=O)c1cc(C(=CCCBr)c2cc(Cl)c(OC)c(C(=O)OC)c2)cc(Cl)c1OC`: the selectivity ratio in series [6] was determined as 2.2. For the same compound, the EC50 in series [4] was determined as 8 µM. In addition, the IC50 in series [3] is 18 µM.

`CCCCCC=C(c1cc(Cl)c(O)c(C(=O)O)c1)c1cc(Cl)c(O)c(C(=O)O)c1`: the EC50 in series [4] is greater than 91.5 µM. In series [2], this compound had an IC50 greater than 91.5 µM.

With `CCCCCC=C(c1cc(Cl)c(OC)c(C(N)=O)c1)c1cc(Cl)c(OC)c(C(N)=O)c1`, the EC50 result in series [1] is on record as “Not Active”. Half-maximal inhibition in series [2] (IC50) was put at 31 µM.

In turn, `CCCCCCCCCCCCCCCC=C(c1cc(Br)c(OC)c(C(=O)OC)c1)c1cc(Br)c(OC)c(C(=O)OC)c1` gave an EC50 in series [4] greater than 28 µM. The IC50 in series [3] was greater than 28 µM.

In the case of `CCCCCC=C(c1cc(Cl)c(OC)c(C(=O)O)c1)c1cc(Cl)c(OC)c(C(=O)O)c1`, the NA entry in series [7] was “inactive”. Further, the IC50 in series [2] came to 84 µM.

In series [4], `CCCCCCCCCC=C(c1cc(Br)c(OC)c(C(=O)OC)c1)c1cc(Br)c(OC)c(C(=O)OC)c1` gave an EC50 greater than 30 µM. In series [3], this compound had an IC50 greater than 30 µM.

In the case of `CCCCCC=C(c1cc(Br)c(O)c(C(=O)O)c1)c1cc(Br)c(O)c(C(=O)O)c1.N.N`, the EC50 result in series [1] is reported as “Not Active”. 150 µM corresponded to half-maximal inhibition in series [3] (IC50).
